From ChEMBL document CHEMBL5303300, “EUbOPEN Chemogenomics Library - Multiplex” (2023)
“And” between values parts separate entries of the source, which are not always exact repeats. Equal entries are not always repeated.

Tests used:
HEK-293T = test: Multiplex assay against HEK293T; assay type: toxicity, cell-based; conditions: human, number of replicates 2
Outline: (§1)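 Values for tubulin, mitochondrial-mass and membrane-permeability phenotypes are per cents of cells with healthy nuclei. These cells were identified by CellPathfinder machine-learning gating of live cells that had been stained at seeding with Hoechst33342, BioTracker Green Microtubule Cytoskeleton Dye, MitoTracker Red and Annexin V Alexa Fluor 680 and imaged on a CQ1 microscope at 37°C and 5% CO2 after compound addition. The gating first set Hoechst high-intensity objects apart from normal cells, then split normal cells into healthy, pyknosed or fragmented nuclei, and pyknosed cells into mitotic or apoptotic.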

U2OS = test: Multiplex assay against U2OS; assay type: toxicity, cell-based; conditions: human, number of replicates 2; outline: as §1
[1] = 24 h, 1 µM, compound concentration 1 uM
[2] = 24 h, 10 µM, compound concentration 10 uM
[3] = 48 h, 1 µM, compound concentration 1 uM
[4] = 48 h, 10 µM, compound concentration 10 uM
[5] = 12 h, 1 µM, compound concentration 1 uM
[6] = 12 h, 10 µM, compound concentration 10 uM

Compound: COc1cc(OC)cc(-c2cc3cnc(N)nc3nc2NC(=O)NC(C)(C)C)c1
- Population Mitochondria Different-Phenotype (%) (HEK-293T; [1]): 5% and 2% and 7%
- Population Mitotic Cells (%) (HEK-293T; [1]): 53% and 45% and 48% and 46%
- Population Normal (%) (HEK-293T; [1]): 89% and 91%
- Population Pyknosed Nuclei (%) (HEK-293T; [1]): 12% and 11% and 9%
- Population Tubulin-Different-Phenotype (%) (HEK-293T; [1]): 28% and 23% and 29% and 30%
- Total Cell Count (HEK-293T; [1]): 1161 and 950 and 940 and 952
- Population Apoptotic (%) (HEK-293T; [2]): 52% and 40% and 48%
- Population Fragmented Nuclei (%) (HEK-293T; [2]): 5% and 4% and 11% and 8%
- Population Healthy Nuclei (%) (HEK-293T; [2]): 85% and 88% and 78% and 82%
- Population Hoechst High Intensity Objects (%) (HEK-293T; [2]): 8% and 9%
- Population Membrane Permeable-Phenotype (%) (HEK-293T; [2]): 3% and 2% and 1%
- Population Mitochondria Different-Phenotype (%) (HEK-293T; [2]): 11% and 4% and 3%
- Population Mitotic Cells (%) (HEK-293T; [2]): 47% and 59% and 51%
- Population Normal (%) (HEK-293T; [2]): 91% and 90%
- Population Pyknosed Nuclei (%) (HEK-293T; [2]): 9% and 6% and 10%
- Population Tubulin-Different-Phenotype (%) (HEK-293T; [2]): 30% and 35% and 38% and 33%
- Total Cell Count (HEK-293T; [2]): 797 and 901 and 1521 and 1236
- Population Apoptotic (%) (HEK-293T; [3]): 16% and 24% and 25% and 17%
- Population Fragmented Nuclei (%) (HEK-293T; [3]): 13% [middle of 4 runs]
- Population Healthy Nuclei (%) (HEK-293T; [3]): 75% and 84% and 83% and 86%
- Population Hoechst High Intensity Objects (%) (HEK-293T; [3]): 8% and 7% and 10%
- Population Membrane Permeable-Phenotype (%) (HEK-293T; [3]): 6% and 3% and 4% and 2%
- Population Mitochondria Different-Phenotype (%) (HEK-293T; [3]): 0%
- Population Mitotic Cells (%) (HEK-293T; [3]): 83% and 75% and 82%
- Population Normal (%) (HEK-293T; [3]): 91% and 92% and 89%
- Population Pyknosed Nuclei (%) (HEK-293T; [3]): 2% and 3% and 4%
- Population Tubulin-Different-Phenotype (%) (HEK-293T; [3]): 12% and 9% and 13% and 16%
- Total Cell Count (HEK-293T; [3]): 3190 and 2284 and 2394 and 1901
- Population Apoptotic (%) (HEK-293T; [4]): 28% and 21% and 14%
- Population Fragmented Nuclei (%) (HEK-293T; [4]): 14% [middle of 4 runs]
- Population Healthy Nuclei (%) (HEK-293T; [4]): 85% and 87% and 73% and 82%
- Population Hoechst High Intensity Objects (%) (HEK-293T; [4]): 9% and 10%
- Population Membrane Permeable-Phenotype (%) (HEK-293T; [4]): 4% and 5% and 2%
- Population Mitochondria Different-Phenotype (%) (HEK-293T; [4]): 0% and 1%
- Population Mitotic Cells (%) (HEK-293T; [4]): 71% and 78% and 85%
- Population Normal (%) (HEK-293T; [4]): 90% and 89%
- Population Pyknosed Nuclei (%) (HEK-293T; [4]): 3% and 2%
- Population Tubulin-Different-Phenotype (%) (HEK-293T; [4]): 15% and 18% and 20%
- Total Cell Count (HEK-293T; [4]): 1964 and 1991 and 3775 and 2773
- Population Apoptotic (%) (U2OS; [5]): 80% [middle of 4 runs]
- Population Fragmented Nuclei (%) (U2OS; [5]): 11% and 5% and 6% and 4%
- Population Healthy Nuclei (%) (U2OS; [5]): 80% and 87% and 83% and 89%
- Population Hoechst High Intensity Objects (%) (U2OS; [5]): 0%
- Population Membrane Permeable-Phenotype (%) (U2OS; [5]): 2% and 0% and 1%
- Population Mitochondria Different-Phenotype (%) (U2OS; [5]): 0%
- Population Normal (%) (U2OS; [5]): 100%
- Population Pyknosed Nuclei (%) (U2OS; [5]): 7% and 6% and 10% and 5%
- Population Tubulin-Different-Phenotype (%) (U2OS; [5]): 52% and 94% and 55% and 80%
- Population Healthy Nuclei (%) (U2OS; [6]): 85% and 60% and 88% and 65%
- Population Hoechst High Intensity Objects (%) (U2OS; [6]): 0%
- Population Membrane Permeable-Phenotype (%) (U2OS; [6]): 6% [middle of 4 runs]
- Population Mitochondria Different-Phenotype (%) (U2OS; [6]): 0% and 4%
- Population Normal (%) (U2OS; [6]): 99% and 100%
- Population Pyknosed Nuclei (%) (U2OS; [6]): 10% and 15% and 6% and 9%
- Population Tubulin-Different-Phenotype (%) (U2OS; [6]): 64% [middle of 4 runs]
- Population Apoptotic (%) (U2OS; [1]): 60% and 84% and 50%
- Population Fragmented Nuclei (%) (U2OS; [1]): 3% and 1% and 2%
- Population Healthy Nuclei (%) (U2OS; [1]): 89% and 90% and 82% and 86%
- Population Hoechst High Intensity Objects (%) (U2OS; [1]): 1% and 0%
- Population Membrane Permeable-Phenotype (%) (U2OS; [1]): 0% and 3% and 1%
- Population Mitochondria Different-Phenotype (%) (U2OS; [1]): 1% and 0%
- Population Normal (%) (U2OS; [1]): 98% and 100%
- Population Pyknosed Nuclei (%) (U2OS; [1]): 6% and 8% and 14% and 11%
- Population Tubulin-Different-Phenotype (%) (U2OS; [1]): 56% and 85% and 53% and 83%
- Population Apoptotic (%) (U2OS; [2]): 54% [middle of 4 runs]
- Population Healthy Nuclei (%) (U2OS; [2]): 83% and 68% and 84% and 72%
- Population Hoechst High Intensity Objects (%) (U2OS; [2]): 0%
- Population Membrane Permeable-Phenotype (%) (U2OS; [2]): 4% [middle of 4 runs]
- Population Mitochondria Different-Phenotype (%) (U2OS; [2]): 1% and 8% and 0%
- Population Normal (%) (U2OS; [2]): 100%
- Population Pyknosed Nuclei (%) (U2OS; [2]): 10% and 16% and 9% and 13%
- Population Tubulin-Different-Phenotype (%) (U2OS; [2]): 62% [middle of 4 runs]
- Population Apoptotic (%) (U2OS; [3]): 50% and 84% and 60% and 74%
- Population Fragmented Nuclei (%) (U2OS; [3]): 3% and 2% and 4%
- Population Healthy Nuclei (%) (U2OS; [3]): 86% and 88% and 92%
- Population Hoechst High Intensity Objects (%) (U2OS; [3]): 0%
- Population Membrane Permeable-Phenotype (%) (U2OS; [3]): 1% and 0%
- Population Mitochondria Different-Phenotype (%) (U2OS; [3]): 0% and 1%
- Population Normal (%) (U2OS; [3]): 100%
- Population Pyknosed Nuclei (%) (U2OS; [3]): 10% and 8% and 4% and 7%
- Population Tubulin-Different-Phenotype (%) (U2OS; [3]): 70% and 90% and 59% and 84%
- Population Apoptotic (%) (U2OS; [4]): 48% and 69% and 66% and 78%
- Population Healthy Nuclei (%) (U2OS; [4]): 87% and 68% and 86% and 64%
- Population Hoechst High Intensity Objects (%) (U2OS; [4]): 0%
- Population Membrane Permeable-Phenotype (%) (U2OS; [4]): 2% and 9%
- Population Mitochondria Different-Phenotype (%) (U2OS; [4]): 0% and 3% and 1%
- Population Mitotic Cells (%) (U2OS; [4]): 33% [middle of 4 runs]
- Population Normal (%) (U2OS; [4]): 100% and 99%
- Population Pyknosed Nuclei (%) (U2OS; [4]): 10% and 16% and 17%
- Population Tubulin-Different-Phenotype (%) (U2OS; [4]): 67% [middle of 4 runs]
